Measured values taken from article PMC9290503 (British Journal of Clinical Pharmacology, 2021).

How the values were obtained:
[1] = Study 1001 single-rising-dose plasma pharmacokinetics; format: in vivo, human; conditions: for AUC0–24, mean (CV%) / AUC0–∞, mean (CV%) / t max, median (range) / t ½z, mean (CV%): plasma, Study 1001
[2] = Study 1003 MRD cohorts plasma pharmacokinetics; format: in vivo, human; conditions: for AUC0–24, mean (CV%) / AUC0–∞, mean (CV%) / C max, mean (CV%) / t max, median (range) / t ½z, mean (CV%): plasma
[3] = Safety and tolerability, Study 1001; format: in vivo, human
In short: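 Double-blind, placebo-controlled single oral doses (5–60 mg) in healthy adults aged 18–55, given after at least 10 h fasting, with sentinel dosing in the first cohort. Monitored AEs, physical and neurological exams, vital signs, flagged clinical labs and 12-lead ECG. TEAEs counted from first dose to 30 days after. Semen analysis and serum FSH, LH, testosterone and inhibin B were taken at baseline and one or two spermatogenic cycles post-dose. Follow-up to day 60 (±2).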

[4] = test system: mouse model of Kabuki syndrome; conditions: ref [7], cited from earlier work
[5] = test system: rodent models of neurodevelopmental disorder; conditions: two rodent models of neurodevelopmental disorder; ref [8]; cited from earlier work
[6] = preliminary toxicology studies in animals; no reference given; cited from earlier work
human LSD1 = conditions: targets the catalytic FAD in the LSD1 active site; no reference given; cited from earlier work
[7] = 20 mg q.d., non‐Japanese, Day 1
[8] = 20 mg q.d., non‐Japanese, Day 10
[9] = 60 mg q.d., non‐Japanese, Day 1
[10] = 60 mg q.d., non‐Japanese, Day 10
[11] = 160 mg q.d., non‐Japanese, Day 1
[12] = 160 mg q.d., non‐Japanese, Day 10

## Cl.O=C(NC1CCOCC1)c1csc([C@@H]2C[C@H]2NCC2CC2)c1 [TAK‐418]
[1]; healthy volunteers, across both studies and doses
  t ½z: 3.13 to 5.36 h
[1]; single oral dose 5 mg
  AUC0–24, mean (CV%): 89.3 (41.1) h*ng mL^−1
  AUC0–∞, mean (CV%): 92.2 (43.3) h*ng mL^−1
  t max, median (range): 1.00 (0.98–1.02) h
  t ½z, mean (CV%): 3.133 (14.8) h
[1]; single oral dose 15 mg
  AUC0–24, mean (CV%): 295.8 (21.5) h*ng mL^−1
  AUC0–∞, mean (CV%): 302.2 (21.8) h*ng mL^−1
  t max, median (range): 1.00 (1.00–2.00) h
  t ½z, mean (CV%): 4.375 (9.0) h
[1]; single oral dose 30 mg, fasted
  AUC0–24, mean (CV%): 646.3 (7.9) h*ng mL^−1
  AUC0–∞, mean (CV%): 661.3 (7.9) h*ng mL^−1
  t max, median (range): 1.00 (0.50–1.00) h
  t ½z, mean (CV%): 4.772 (11.0) h
[1]; single oral dose 40 mg
  AUC0–24, mean (CV%): 690.2 (24.0) h*ng mL^−1
  AUC0–∞, mean (CV%): 700.0 (24.5) h*ng mL^−1
  t max, median (range): 1.25 (1.00–1.52) h
  t ½z, mean (CV%): 3.868 (12.7) h
[1]; single oral dose 60 mg
  AUC0–24, mean (CV%): 1553.5 (29.4) h*ng mL^−1
  AUC0–∞, mean (CV%): 1584.3 (29.9) h*ng mL^−1
  t max, median (range): 1.00 (1.00–1.00) h
  t ½z, mean (CV%): 4.220 (14.9) h
[2]; 20 mg q.d.
  PK linearity point estimate, Day 10 AUC0–24 compared with Day 1 AUC0–∞: 1.29
[2]; 20 mg, Day 1
  AUC0–24, Japanese vs non‐Japanese participants: 1.21 fold
[2]; 20 mg, Day 10 steady state
  AUC0–24, Japanese compared with non‐Japanese participants: approximately the same
[2]; 60 mg q.d.
  PK linearity point estimate, Day 10 AUC0–24 compared with Day 1 AUC0–∞: 1.13
[2]; 160 mg q.d.
  PK linearity point estimate, Day 10 AUC0–24 compared with Day 1 AUC0–∞: 1.06
[2]; 20–160 mg q.d.
  mean terminal disposition phase half‐life (t ½z) at steady state: 4.35 to 5.36 h
[2]; Day 10, 20–160 mg q.d.
  median t max at steady state: 1.00 to 1.26 h
[2]; 20 mg q.d., Japanese, Day 1
  AUC0–24, mean (CV%): 610.3 (14.4) h*ng mL^−1
  AUC0–∞, mean (CV%): 619.0 (14.8) h*ng mL^−1
  C max, mean (CV%): 154.7 (6.0) ng mL^−1
  t max, median (range): 1.00 (0.50–1.50) h
[2]; 20 mg q.d., Japanese, Day 10
  AUC0–24, mean (CV%): 677.3 (10.9) h*ng mL^−1
  C max, mean (CV%): 171.3 (6.0) ng mL^−1
  t max, median (range): 1.00 (1.00–1.50) h
  t ½z, mean (CV%): 4.350 (14.4) h
[2]; [7]
  AUC0–24, mean (CV%): 503.3 (32.9) h*ng mL^−1
  AUC0–∞, mean (CV%): 515.3 (33.4) h*ng mL^−1
  C max, mean (CV%): 85.2 (33.8) ng mL^−1
  t max, median (range): 1.75 (1.00–3.00) h
[2]; [8]
  AUC0–24, mean (CV%): 668.2 (34.2) h*ng mL^−1
  C max, mean (CV%): 117.8 (30.1) ng mL^−1
  t max, median (range): 1.26 (1.00–2.00) h
  t ½z, mean (CV%): 4.997 (10.1) h
[2]; [9]
  AUC0–24, mean (CV%): 1445.5 (24.4) h*ng mL^−1
  AUC0–∞, mean (CV%): 1476.7 (25.4) h*ng mL^−1
  C max, mean (CV%): 276.0 (21.6) ng mL^−1
  t max, median (range): 1.50 (1.00–4.00) h
[2]; [10]
  AUC0–24, mean (CV%): 1660.5 (25.4) h*ng mL^−1
  C max, mean (CV%): 307.2 (17.0) ng mL^−1
  t max, median (range): 1.250 (1.00–3.00) h
  t ½z, mean (CV%): 4.923 (17.8) h
[2]; [11]
  AUC0–24, mean (CV%): 3747.3 (6.4) h*ng mL^−1
  AUC0–∞, mean (CV%): 3822.0 (5.7) h*ng mL^−1
  C max, mean (CV%): 679.3 (28.8) ng mL^−1
  t max, median (range): 1.50 (1.00–3.00) h
[2]; [12]
  AUC0–24, mean (CV%): 4058.3 (6.1) h*ng mL^−1
  C max, mean (CV%): 697.7 (14.7) ng mL^−1
  t max, median (range): 1.00 (1.00–1.50) h
  t ½z, mean (CV%): 5.357 (8.7) h
[3]; 23 male participants
  semen parameters or serum hormone levels: no clinically relevant changes
[3]; Study 1001
  laboratory test results, vital signs or electrocardiogram readings: No clinically significant changes
  nausea, most common TAK‐418‐related TEAE: reported in one participant administered TAK‐418 15 mg and another administered TAK‐418 40 mg
  serious AEs, suicidal ideation/behaviour, deaths: no serious AEs (SAEs), suicidal ideation/behaviour or deaths were reported
[3]; one at 15 mg (unrelated), one at 40 mg (study‐drug related)
  testicular pain: two men given TAK‐418 reported testicular pain
[3]; single dose 5–60 mg while fasting, 13 participants
  participants reporting TEAEs: 43%
[3]; single dose up to 60 mg
  severity of TEAEs: mild
[3]; single dose, n = 3
  upper respiratory tract infection (most common TEAE): 10%
[4]; after 2 weeks of treatment, compared with vehicle control
  visuospatial learning and memory defects: visuospatial learning and memory defects were rescued
[4]; mouse model of Kabuki syndrome
  H3K4 histone modification defects: rescued H3K4 histone modification defects
  adult neurogenesis in the hippocampus: dose‐dependently normalized adult neurogenesis in the hippocampus
[5]
  autism symptoms: improved autism symptoms
[6]
  toxicology findings: testicular findings in a single species
Human LSD1
  inhibition of LSD1 activity: irreversibly inhibits the activity of human LSD1
